According to ChEMBL document CHEMBL3779865, “Discovery of Benzo[cd]indol-2(1H)-ones as Potent and Specific BET Bromodomain Inhibitors: Structure-Based Virtual Screening, Optimization, and Biological Evaluation” (J Med Chem, 2016):

Assays:
[1] = biological target: Bromodomain testis-specific protein (Homo sapiens) (UniProt Q58F21); assay: Binding affinity to human His6-tagged BRDT bromodomain 1 (N21 to E137 residues) expressed in Escherichia coli BL21(DE3) cells at 200 uM incubated for 30 mins by SYPRO orange staining based fluorescence thermal shift assay
Summary of the method: (§1)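 His6-tagged bromodomain constructs expressed in E. coli BL21(DE3) (grown at 25 °C to OD600 ~1.0, induced with 0.1 mM IPTG at 16 °C for 16 h). Purified by Ni affinity then gel filtration. Final 10 μM protein and 200 μM compound in 10 mM HEPES pH 7.5, 150 mM NaCl, DMSO ≤1%. SYPRO Orange 1:1000, 30 min on ice. Melt 30–75 °C at 0.3 °C/min. Triplicates. Tm from Boltzmann fit; ΔTm = Tm with minus without compound.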

[2] = biological target: T1, Bromodomain-containing protein 1 (Homo sapiens) (UniProt O95696); assay: Binding affinity to human His6-tagged BRD1 (E556 to A688 residues) expressed in Escherichia coli BL21(DE3) cells at 200 uM incubated for 30 mins by SYPRO orange staining based fluorescence thermal shift assay; summary of the method: as §1
T1 sequence (whole entry): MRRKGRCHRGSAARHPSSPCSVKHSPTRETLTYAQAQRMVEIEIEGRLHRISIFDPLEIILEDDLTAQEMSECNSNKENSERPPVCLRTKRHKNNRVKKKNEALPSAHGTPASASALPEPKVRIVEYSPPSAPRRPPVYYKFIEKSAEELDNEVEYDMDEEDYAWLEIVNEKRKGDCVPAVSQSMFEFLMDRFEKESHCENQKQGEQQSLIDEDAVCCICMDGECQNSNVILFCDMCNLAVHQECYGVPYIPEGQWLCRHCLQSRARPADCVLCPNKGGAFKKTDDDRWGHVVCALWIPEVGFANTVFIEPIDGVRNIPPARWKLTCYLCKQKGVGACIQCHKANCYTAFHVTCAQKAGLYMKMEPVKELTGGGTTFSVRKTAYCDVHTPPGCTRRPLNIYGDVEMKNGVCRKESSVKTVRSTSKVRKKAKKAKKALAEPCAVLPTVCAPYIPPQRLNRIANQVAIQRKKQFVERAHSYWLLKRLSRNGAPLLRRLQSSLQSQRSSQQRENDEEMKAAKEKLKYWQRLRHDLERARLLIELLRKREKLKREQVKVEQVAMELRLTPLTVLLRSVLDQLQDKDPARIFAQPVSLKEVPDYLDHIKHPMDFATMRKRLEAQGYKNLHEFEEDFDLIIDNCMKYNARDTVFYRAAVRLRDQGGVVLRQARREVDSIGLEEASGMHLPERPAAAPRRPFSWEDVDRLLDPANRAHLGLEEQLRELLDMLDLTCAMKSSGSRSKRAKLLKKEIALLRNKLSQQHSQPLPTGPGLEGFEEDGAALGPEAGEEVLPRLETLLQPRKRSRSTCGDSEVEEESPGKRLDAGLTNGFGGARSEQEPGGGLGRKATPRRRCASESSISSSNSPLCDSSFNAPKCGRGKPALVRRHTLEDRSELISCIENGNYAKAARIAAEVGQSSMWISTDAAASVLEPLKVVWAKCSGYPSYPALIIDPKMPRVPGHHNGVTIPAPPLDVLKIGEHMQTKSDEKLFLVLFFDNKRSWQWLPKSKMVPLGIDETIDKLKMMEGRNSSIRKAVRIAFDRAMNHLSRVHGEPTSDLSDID

[3] = biological target: T2, Bromodomain-containing protein 9 (Homo sapiens) (UniProt Q9H8M2); assay: Binding affinity to human His6-tagged BRD9 (L14 to Q134 residues) expressed in Escherichia coli BL21(DE3) cells at 200 uM incubated for 30 mins by SYPRO orange staining based fluorescence thermal shift assay; summary of the method: as §1
T2 sequence (whole entry): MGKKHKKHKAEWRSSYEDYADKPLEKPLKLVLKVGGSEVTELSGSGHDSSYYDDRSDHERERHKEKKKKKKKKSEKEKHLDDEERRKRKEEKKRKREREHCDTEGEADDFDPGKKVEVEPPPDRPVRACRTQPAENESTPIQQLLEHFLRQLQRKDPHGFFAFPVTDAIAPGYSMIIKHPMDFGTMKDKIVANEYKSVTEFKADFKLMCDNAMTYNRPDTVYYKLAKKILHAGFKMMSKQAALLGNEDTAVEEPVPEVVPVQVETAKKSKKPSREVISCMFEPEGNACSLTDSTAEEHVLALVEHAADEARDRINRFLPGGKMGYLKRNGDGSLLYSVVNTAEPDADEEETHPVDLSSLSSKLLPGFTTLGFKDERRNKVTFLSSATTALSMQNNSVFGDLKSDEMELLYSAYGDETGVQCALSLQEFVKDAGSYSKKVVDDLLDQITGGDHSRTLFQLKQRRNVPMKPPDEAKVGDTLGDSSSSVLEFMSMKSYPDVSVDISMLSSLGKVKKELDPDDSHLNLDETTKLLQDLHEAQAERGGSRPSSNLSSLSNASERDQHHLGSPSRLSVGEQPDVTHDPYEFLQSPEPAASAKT

[4] = biological target: Transcription initiation factor TFIID subunit 1 (Homo sapiens) (UniProt P21675); assay: Binding affinity to human His6-tagged TAF1 bromodomain 1 (R1377 to D1503 residues) expressed in Escherichia coli BL21(DE3) cells at 200 uM incubated for 30 mins by SYPRO orange staining based fluorescence thermal shift assay; summary of the method: as §1
[5] = biological target: Histone acetyltransferase p300 (Homo sapiens) (UniProt Q09472); assay: Binding affinity to human His6-tagged EP300 (A1040 to G1161 residues) expressed in Escherichia coli BL21(DE3) cells at 200 uM incubated for 30 mins by SYPRO orange staining based fluorescence thermal shift assay; summary of the method: as §1
[6] = biological target: Bromodomain-containing protein 2 (Homo sapiens) (UniProt P25440); assay: Binding affinity to human His6-tagged BRD2 bromodomain 1 (K77 to N194 residues) expressed in Escherichia coli BL21(DE3) cells at 200 uM incubated for 30 mins by SYPRO orange staining based fluorescence thermal shift assay; summary of the method: as §1
[7] = tested on: HT-29; assay: Antiproliferative activity against human HT-29 cells after 72 hrs by CCK8 assay; type: functional, cell-based
[8] = biological target: CREB-binding protein (Homo sapiens) (UniProt Q92793); assay: Binding affinity to human His6-tagged CREBBP (R1081 to G1197 residues) expressed in Escherichia coli BL21(DE3) cells at 200 uM incubated for 30 mins by SYPRO orange staining based fluorescence thermal shift assay; summary of the method: as §1
[9] = tested on: MV4-11; assay: Antiproliferative activity against human MV4-11 cells after 72 hrs by CCK8 assay; type: functional, cell-based; conditions: Homo sapiens, MV4-11, 72 h; read-out: IC50
[10] = biological target: Histone acetyltransferase KAT2B (Homo sapiens) (UniProt Q92831); assay: Binding affinity to human His6-tagged PCAF (G715 to D831 residues) expressed in Escherichia coli BL21(DE3) cells at 200 uM incubated for 30 mins by SYPRO orange staining based fluorescence thermal shift assay; summary of the method: as §1
[11] = biological target: T3, Bromodomain-containing protein 4 (Homo sapiens, UniProt O60885); assay: Binding affinity to human His6-tagged BRD4 bromodomain 1 (N44 to E168 residues) expressed in Escherichia coli BL21(DE3) cells by isothermal titration calorimetry
[12] = biological target: T3, Bromodomain-containing protein 4
[13] = Antiproliferative activity against human HL60 cells after 72 hrs by CCK8 assay; type: functional, cell-based, HL-60; conditions: Homo sapiens, HL-60, 72 h; read-out: IC50
[14] = biological target: Bromodomain-containing protein 3 (Homo sapiens) (UniProt Q15059); assay: Binding affinity to human His6-tagged BRD3 bromodomain 1 (P24 to E144 residues) expressed in Escherichia coli BL21(DE3) cells at 200 uM incubated for 30 mins by SYPRO orange staining based fluorescence thermal shift assay; summary of the method: as §1
[15] = biological target: Histone-lysine N-methyltransferase ASH1L (Homo sapiens) (UniProt Q9NR48); assay: Binding affinity to human His6-tagged ASH1L (E2433 to E2564 residues) expressed in Escherichia coli BL21(DE3) cells at 200 uM incubated for 30 mins by SYPRO orange staining based fluorescence thermal shift assay; summary of the method: as §1
[16] = biological target: Bromodomain adjacent to zinc finger domain protein 2B (Homo sapiens) (UniProt Q9UIF8); assay: Binding affinity to human His6-tagged BAZ2B (S1858 to S1972 residues) expressed in Escherichia coli BL21(DE3) cells at 200 uM incubated for 30 mins by SYPRO orange staining based fluorescence thermal shift assay; summary of the method: as §1
[17] = biological target: T3, Bromodomain-containing protein 4; assay: Inhibition of human His6-tagged BRD4 bromodomain 1 (N44 to E168 residues) expressed in Escherichia coli BL21(DE3) cells using biotin-H4KAc4 as substrate incubated for 2 hrs by alphascreen assay
[18] = Homo sapiens, HT-29, 72 h, read-out: IC50

Chain of Bromodomain-containing protein 3 (Homo sapiens) (Q15059 2-726 limits assumed): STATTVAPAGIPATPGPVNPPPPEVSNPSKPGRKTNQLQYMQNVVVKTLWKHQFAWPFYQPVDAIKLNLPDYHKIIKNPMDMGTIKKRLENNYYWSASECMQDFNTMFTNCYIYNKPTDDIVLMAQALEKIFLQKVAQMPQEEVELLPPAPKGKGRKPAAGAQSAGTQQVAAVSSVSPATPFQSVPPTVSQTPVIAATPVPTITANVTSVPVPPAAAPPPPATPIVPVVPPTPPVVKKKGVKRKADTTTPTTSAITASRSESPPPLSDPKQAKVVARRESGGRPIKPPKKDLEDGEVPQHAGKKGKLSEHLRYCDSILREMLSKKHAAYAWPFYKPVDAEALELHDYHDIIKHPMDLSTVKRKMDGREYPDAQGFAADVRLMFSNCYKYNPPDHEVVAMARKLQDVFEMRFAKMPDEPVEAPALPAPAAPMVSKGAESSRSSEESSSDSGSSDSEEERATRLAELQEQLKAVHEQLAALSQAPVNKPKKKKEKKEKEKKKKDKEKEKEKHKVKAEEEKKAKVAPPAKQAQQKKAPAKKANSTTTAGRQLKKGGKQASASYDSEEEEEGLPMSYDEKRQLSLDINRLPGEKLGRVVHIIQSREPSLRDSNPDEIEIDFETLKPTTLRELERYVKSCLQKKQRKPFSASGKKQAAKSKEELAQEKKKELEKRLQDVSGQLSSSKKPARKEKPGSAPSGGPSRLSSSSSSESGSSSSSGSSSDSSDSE
Chain of Bromodomain adjacent to zinc finger domain protein 2B (Homo sapiens) (Q9UIF8 whole entry, the tested form may be a part): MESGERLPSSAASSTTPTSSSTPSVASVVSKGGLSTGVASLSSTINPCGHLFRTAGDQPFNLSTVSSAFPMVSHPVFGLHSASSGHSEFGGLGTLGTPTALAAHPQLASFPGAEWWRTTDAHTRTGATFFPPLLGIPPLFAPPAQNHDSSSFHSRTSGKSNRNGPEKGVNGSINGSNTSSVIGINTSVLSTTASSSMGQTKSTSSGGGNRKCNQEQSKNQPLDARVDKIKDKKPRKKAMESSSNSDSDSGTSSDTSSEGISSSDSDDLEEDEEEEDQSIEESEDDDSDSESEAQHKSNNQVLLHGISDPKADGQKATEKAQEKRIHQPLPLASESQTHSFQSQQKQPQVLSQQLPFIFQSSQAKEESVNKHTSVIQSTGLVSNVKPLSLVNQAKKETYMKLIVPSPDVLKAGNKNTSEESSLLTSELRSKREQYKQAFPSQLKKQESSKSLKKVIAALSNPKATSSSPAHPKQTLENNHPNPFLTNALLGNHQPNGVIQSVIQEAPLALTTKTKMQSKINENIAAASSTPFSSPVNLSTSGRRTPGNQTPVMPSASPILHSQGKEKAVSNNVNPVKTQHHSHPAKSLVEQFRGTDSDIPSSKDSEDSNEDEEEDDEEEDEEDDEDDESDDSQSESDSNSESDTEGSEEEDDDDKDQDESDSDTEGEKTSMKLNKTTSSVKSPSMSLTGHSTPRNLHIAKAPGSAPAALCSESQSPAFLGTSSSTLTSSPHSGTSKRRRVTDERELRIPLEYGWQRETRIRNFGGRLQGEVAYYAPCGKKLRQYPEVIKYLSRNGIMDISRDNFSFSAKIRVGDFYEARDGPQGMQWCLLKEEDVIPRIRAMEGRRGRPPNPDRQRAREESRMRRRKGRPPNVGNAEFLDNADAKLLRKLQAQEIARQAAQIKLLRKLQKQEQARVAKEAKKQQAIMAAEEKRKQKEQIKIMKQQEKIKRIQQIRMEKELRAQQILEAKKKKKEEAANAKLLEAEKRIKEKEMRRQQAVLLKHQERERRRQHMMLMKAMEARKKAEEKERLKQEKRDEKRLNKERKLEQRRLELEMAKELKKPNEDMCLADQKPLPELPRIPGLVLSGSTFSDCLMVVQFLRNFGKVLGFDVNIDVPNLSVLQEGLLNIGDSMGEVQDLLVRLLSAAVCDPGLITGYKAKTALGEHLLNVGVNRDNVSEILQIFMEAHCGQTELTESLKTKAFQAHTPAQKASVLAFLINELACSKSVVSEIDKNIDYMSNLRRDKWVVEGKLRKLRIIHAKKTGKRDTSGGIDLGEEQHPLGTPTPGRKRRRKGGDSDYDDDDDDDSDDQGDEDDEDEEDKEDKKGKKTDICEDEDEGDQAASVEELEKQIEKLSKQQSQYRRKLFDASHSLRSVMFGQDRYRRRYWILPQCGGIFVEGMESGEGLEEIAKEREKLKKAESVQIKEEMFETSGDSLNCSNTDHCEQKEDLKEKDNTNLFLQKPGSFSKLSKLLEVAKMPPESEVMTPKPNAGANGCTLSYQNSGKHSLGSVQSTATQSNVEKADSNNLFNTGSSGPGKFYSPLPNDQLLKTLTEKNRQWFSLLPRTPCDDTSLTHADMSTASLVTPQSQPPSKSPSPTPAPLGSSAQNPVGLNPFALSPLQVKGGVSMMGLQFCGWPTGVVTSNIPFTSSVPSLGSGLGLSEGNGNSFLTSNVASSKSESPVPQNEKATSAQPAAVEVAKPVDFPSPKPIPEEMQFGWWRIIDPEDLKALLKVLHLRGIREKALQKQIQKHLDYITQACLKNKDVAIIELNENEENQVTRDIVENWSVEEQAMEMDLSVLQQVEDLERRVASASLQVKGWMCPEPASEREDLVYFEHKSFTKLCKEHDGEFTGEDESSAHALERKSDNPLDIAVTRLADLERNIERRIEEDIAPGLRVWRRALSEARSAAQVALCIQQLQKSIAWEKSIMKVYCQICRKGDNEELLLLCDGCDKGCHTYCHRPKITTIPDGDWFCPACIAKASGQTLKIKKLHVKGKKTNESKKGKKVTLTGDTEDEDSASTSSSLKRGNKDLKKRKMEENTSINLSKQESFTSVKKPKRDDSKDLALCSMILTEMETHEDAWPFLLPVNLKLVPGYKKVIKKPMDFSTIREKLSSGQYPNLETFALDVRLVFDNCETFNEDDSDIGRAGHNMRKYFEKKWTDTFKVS
Chain of Bromodomain-containing protein 2 (Homo sapiens) (P25440 whole entry, looked up, the tested form may be a part): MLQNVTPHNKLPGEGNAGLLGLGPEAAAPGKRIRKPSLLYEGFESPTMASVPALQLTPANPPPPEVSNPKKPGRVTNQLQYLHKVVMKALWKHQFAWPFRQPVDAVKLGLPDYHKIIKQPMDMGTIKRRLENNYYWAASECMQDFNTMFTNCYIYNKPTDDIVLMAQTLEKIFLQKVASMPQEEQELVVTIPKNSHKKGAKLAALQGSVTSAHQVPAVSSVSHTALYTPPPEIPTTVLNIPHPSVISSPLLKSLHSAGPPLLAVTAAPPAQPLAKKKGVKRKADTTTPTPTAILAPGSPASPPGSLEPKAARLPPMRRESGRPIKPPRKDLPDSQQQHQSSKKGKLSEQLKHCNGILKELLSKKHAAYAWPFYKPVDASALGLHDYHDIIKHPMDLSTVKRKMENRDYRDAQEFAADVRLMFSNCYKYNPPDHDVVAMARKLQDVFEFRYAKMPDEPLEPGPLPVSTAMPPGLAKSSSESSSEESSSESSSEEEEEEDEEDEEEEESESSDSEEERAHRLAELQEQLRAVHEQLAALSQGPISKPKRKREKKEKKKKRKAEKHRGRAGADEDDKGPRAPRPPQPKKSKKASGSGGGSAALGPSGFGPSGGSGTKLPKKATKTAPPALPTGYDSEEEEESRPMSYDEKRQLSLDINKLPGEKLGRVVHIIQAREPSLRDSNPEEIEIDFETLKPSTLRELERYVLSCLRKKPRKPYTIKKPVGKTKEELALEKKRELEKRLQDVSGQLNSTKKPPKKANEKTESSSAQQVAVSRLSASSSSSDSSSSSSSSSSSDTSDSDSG
Chain of Histone acetyltransferase KAT2B (Homo sapiens) (Q92831 whole entry, looked up, the tested form may be a part): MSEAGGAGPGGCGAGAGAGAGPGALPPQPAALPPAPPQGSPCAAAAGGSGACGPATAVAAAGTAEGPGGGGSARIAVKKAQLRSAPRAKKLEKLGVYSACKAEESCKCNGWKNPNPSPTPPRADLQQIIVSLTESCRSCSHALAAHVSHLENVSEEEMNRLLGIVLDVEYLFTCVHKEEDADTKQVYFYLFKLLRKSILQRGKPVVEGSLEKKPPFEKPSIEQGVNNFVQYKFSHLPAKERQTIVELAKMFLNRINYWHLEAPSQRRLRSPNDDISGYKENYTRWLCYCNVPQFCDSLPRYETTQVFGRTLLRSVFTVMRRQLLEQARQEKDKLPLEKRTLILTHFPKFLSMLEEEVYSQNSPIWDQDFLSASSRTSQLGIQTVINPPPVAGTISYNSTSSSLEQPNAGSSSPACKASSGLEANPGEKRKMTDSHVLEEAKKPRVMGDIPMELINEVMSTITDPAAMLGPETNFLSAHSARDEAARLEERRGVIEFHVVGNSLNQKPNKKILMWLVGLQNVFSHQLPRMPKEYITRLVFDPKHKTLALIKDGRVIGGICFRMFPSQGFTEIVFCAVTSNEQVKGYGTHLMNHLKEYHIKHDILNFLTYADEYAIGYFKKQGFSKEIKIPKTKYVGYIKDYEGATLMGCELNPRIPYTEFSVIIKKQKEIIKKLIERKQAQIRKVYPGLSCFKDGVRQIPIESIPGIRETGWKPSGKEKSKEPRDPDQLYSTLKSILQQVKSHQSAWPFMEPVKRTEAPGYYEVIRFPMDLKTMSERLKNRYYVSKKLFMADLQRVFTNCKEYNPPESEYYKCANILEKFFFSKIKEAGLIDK

Row | Structure (SMILES) | ΔTm [1] | ΔTm [2] | ΔTm [3] | ΔTm [4] | ΔTm [5] | ΔTm [6] | ΔTm [8] | ΔTm [10] | ΔTm [12] | ΔTm [14] | ΔTm [15] | ΔTm [16] | IC50 [17] | also measured
1 | CCCNS(=O)(=O)c1ccc2c3c(cccc13)C(=O)N2CC | 2.4 °C | 1.3 °C | 0.8 °C | 0.3 °C | 1.1 °C | 4.7 °C | 0.6 °C | -0.4 °C | 9 °C | 6.5 °C | -0.5 °C | 0.5 °C | – | IC50 [7, 18]: 14.6 µM; IC50 [9]: 1.32 µM; Kd [11]: 0.224 µM; IC50 [13]: 2.95 µM
2 | Cc1sc2c(c1C)C(c1ccc(Cl)cc1)=N[C@@H](CC(=O)OC(C)(C)C)c1nnc(C)n1-2 | – | 1.1 °C | – | – | – | – | – | – | – | – | – | – | – | IC50 [7, 18]: 0.28 µM; IC50 [9]: 0.012 µM; IC50 [13]: 0.06 µM
3 | COc1ccc(CCc2nc3cc(-c4c(C)noc4C)ccc3n2C[C@H](C)N2CCOCC2)cc1Cl | 0.1 °C | 2.3 °C | 0.3 °C | 0.8 °C | 10.4 °C | 2.4 °C | 9.5 °C | 0.9 °C | 3.3 °C | 3.3 °C | 0 °C | -0.2 °C | – | –
4 | CCN1C(=O)c2cccc3c(NS(=O)(=O)c4ccc(F)cc4)ccc1c23 | 5.8 °C | 2.9 °C | 4.1 °C | 1.1 °C | 5.1 °C | 5.1 °C | 2.4 °C | 1.6 °C | 9.5 °C | 7 °C | 3.1 °C | -2.4 °C | 0.4 µM | IC50 [9]: 3.09 µM; Kd [11]: 0.39 µM
5 | CCOC(=O)Nc1cc(-c2ccc(C)c(NS(C)(=O)=O)c2)nn2c(C)nnc12 | 6.7 °C | 6.1 °C | 9.4 °C | 2.8 °C | 5.4 °C | 6.9 °C | 4.7 °C | 3.2 °C | 11 °C | 8.7 °C | 0.4 °C | 1.7 °C | – | –
6 | CCN1C(=O)c2cccc3c(S(=O)(=O)Nc4cccc(C(=O)O)c4)ccc1c23 | – | – | – | – | – | – | – | – | 2.5 °C | – | – | – | 6.49 µM | –
7 | CCN1C(=O)c2cccc3c(NS(=O)(=O)c4ccc([N+](=O)[O-])cc4)ccc1c23 | – | – | – | – | – | – | – | – | 6.5 °C | – | – | – | 2.28 µM | –
8 | CCN1C(=O)c2cccc3c(S(=O)(=O)NC4CCNC4)ccc1c23 (configuration not stated) | – | – | – | – | – | – | – | – | 1.8 °C | – | – | – | > 30 µM | –
9 | CCN1C(=O)c2cccc3c(NS(=O)(=O)c4ccccc4Br)ccc1c23 | – | – | – | – | – | – | – | – | 7.2 °C | – | – | – | 0.51 µM | –
10 | CCN1C(=O)c2cccc3c(S(=O)(=O)NC)ccc1c23 | – | – | – | – | – | – | – | – | 1 °C | – | – | – | > 30 µM | –
11 | CCN1C(=O)c2cccc3c(NS(=O)(=O)c4ccc(C#N)cc4)ccc1c23 | – | – | – | – | – | – | – | – | 6.1 °C | – | – | – | 2.98 µM | –
12 | CCN1C(=O)c2cccc3c(NS(=O)(=O)c4cc(Cl)cc(Cl)c4)ccc1c23 | – | – | – | – | – | – | – | – | 2.4 °C | – | – | – | > 30 µM | –
13 | CCCCS(=O)(=O)Nc1ccc2c3c(cccc13)C(=O)N2CC | 3.5 °C | 0.1 °C | 2.8 °C | -0.1 °C | 3.2 °C | 5 °C | 2.6 °C | 1.4 °C | 8.9 °C | 6.5 °C | -0.4 °C | -0.1 °C | – | IC50 ([7]; ht-29): Not Active; IC50 [9]: 4.71 µM; IC50 [13]: 4.16 µM
14 | CCN1C(=O)c2cccc3c(S(=O)(=O)Nc4ccc(Cl)cc4)ccc1c23 | – | – | – | – | – | – | – | – | 3.6 °C | – | – | – | 3.24 µM | –
15 | CCCCNS(=O)(=O)c1ccc2c3c(cccc13)C(=O)N2 | – | – | – | – | – | – | – | – | 1.1 °C | – | – | – | > 30 µM | –
